Rows were chosen to be rich in hits. Some 4.3% of all compounds tested hit in one or more screens of this group.
SMARCA2 activ: increases SMARCA2 function in MMTV reporter cells | activation, % at 9.1 µM | 370,000 compounds, 1% hits | MG213 cells, MMTV-luciferase reporter, dexamethasone, overnight; in the data active means activation above about 7.8%;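 further: 0% = vehicle wells and 100% = reference activator wells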
AHR activator: activators of human aryl hydrocarbon receptor | P35869 | AHR-responsive luciferase reporter cells, luminescence | activation, % at 5 µM | 320,000 compounds, 2.5% hits | AID 2796; in the data active means activation above about 47%;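 further: 0% = vehicle wells and 100% = reference agonist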
Target sequence (P35869 whole entry, looked up): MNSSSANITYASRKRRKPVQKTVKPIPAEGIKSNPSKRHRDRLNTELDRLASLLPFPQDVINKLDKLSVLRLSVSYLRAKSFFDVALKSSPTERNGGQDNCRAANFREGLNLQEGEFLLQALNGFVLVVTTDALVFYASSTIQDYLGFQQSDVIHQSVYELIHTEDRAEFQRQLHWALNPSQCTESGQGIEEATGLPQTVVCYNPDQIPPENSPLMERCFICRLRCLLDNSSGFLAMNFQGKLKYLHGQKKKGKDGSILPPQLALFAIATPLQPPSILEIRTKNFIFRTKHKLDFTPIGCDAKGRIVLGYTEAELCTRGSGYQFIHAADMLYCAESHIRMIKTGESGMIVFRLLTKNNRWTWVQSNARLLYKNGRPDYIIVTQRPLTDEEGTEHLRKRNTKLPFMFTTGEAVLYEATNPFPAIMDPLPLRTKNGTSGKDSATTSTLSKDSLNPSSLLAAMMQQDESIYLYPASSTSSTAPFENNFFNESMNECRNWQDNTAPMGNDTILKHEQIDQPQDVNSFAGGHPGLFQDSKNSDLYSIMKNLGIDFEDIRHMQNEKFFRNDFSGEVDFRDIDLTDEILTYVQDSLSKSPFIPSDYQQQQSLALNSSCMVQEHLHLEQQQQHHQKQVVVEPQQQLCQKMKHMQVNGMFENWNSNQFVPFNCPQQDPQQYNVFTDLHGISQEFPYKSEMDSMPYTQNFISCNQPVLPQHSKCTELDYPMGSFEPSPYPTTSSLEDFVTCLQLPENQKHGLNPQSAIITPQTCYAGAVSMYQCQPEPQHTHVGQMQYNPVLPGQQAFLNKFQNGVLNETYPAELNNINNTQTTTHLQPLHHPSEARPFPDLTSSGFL
Lipid droplet: hepatic lipid droplet formation modulation. AML12 mouse hepatocytes, oleate lipid droplets, BODIPY imaging. inhibition, % at 6.5 µM. 240,000 compounds, 0.4% hits. AID 1656;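 active means lipid droplet intensity inhibited by at least 50%, with more than 500 cells counted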
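Material – mouse AML12 hepatocyte cell line, fixed after treatment · Compound dosing – one dose, 6.5 µM compound · Times – compound with oleate, overnight · Measured by – Image-based BODIPY and DAPI two-channel analysis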
SR-BI DiI-HDL act: enhances SR-BI lipid uptake from DiI-HDL | CHO ldlA[mSR-BI] cells, DiI-HDL uptake fluorescence, 3 h; 100 = double the neutral-control signal | activation, % at 12.5 µM | 320,000 compounds, 0.096% hits | AID 504775;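 active means mean replicate activation of at least 60% and every replicate at or above 60%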;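 further: 0% = median plate neutral-control signal and 100% = twice that signal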
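Test system: SR-BI-overexpressing, LDLR-lacking CHO cells; Medium: Ham's F12 with 0.5% BSA, HEPES 25 mM, pH 7.4; Schedule: 3 h, 37 °C; Technique: bottom-read fluorescence, 550/595 nm.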
CR mimetic SO: lowers age-related superoxide in aged yeast cells. S. cerevisiae aged cells, superoxide DHE fluorescence; hits give low values. superoxide response (% of plate mean), % at 10 µM. 330,000 compounds, 0.18% hits;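 active means superoxide response under a set limit, about three screen SD below normal, cut at about 65% in these data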;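 further: yeast aged for seven days with compound at 30 °C before DHE staining; 100% = average MFI of all compound-treated wells on the plate with controls excluded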
SR-BI HDL uptake: blocks mouse SR-BI lipid uptake from DiI-HDL; inhibition, % at 12.5 µM; Q61009; ldlA[mSR-BI] CHO cells, DiI-HDL uptake fluorescence, 3 h; 320,000 compounds, 0.96% hits;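 active means mean replicate inhibition of at least 70% and a set share of replicates each scoring 70 or more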;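 further: 0% = median of neutral control wells and 100% = median of positive control wells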
SMARCA2 conf: confirmation of SMARCA2 (BRM) function activators; shares compounds with SMARCA2 activ; 3,500 compounds, 30% hits; MG213 cells, MMTV-luciferase with dexamethasone, luminescence, overnight; MG213 cells expressing E1A, Rb sequestered; DMSO wells 0%, reference activator 100%; activation, % at 9.1 µM;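 active means activation above its plate's cutoff, the mean activation of tested wells plus 3 SD, cut at about 7.9% in these data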
VP16 Luc act: counter-screen for SMARCA2 activators: GAL4-VP16 luciferase reporter activation. shares compounds with SMARCA2 activ. HEK293 GAL4-VP16 pG5luc reporter, luciferase luminescence; scaled: DMSO wells 0%, SAHA wells 100%. activation, % at 9.1 µM. 3,500 compounds, 41% hits;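 active means activation above the solvent-only control well mean plus 3 SD, averaged across control plates, cut at about 5.2% in these data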
* = called active by the depositor; . = no result shown.

SMILES | SMARCA2 activ | AHR activator | Lipid droplet | SR-BI DiI-HDL act | CR mimetic SO | SR-BI HDL uptake | SMARCA2 conf | VP16 Luc act
O=c1c2ccccc2n(CC(O)CN2CCCCC2)c2ccccc12 (stereo unspecified) | 9.4* | -0.4 | 1.5 | 13.1 | 102.2 | -13.1 | 4.1 | -1.5
CCOC(=O)Cn1cc(CN2C(C(=O)OC)CN(C3CCCC3)CCS2(=O)=O)nn1 (stereo unspecified) | -1.9 | . | . | . | . | . | . | .
O=C(Nc1ccc(-c2cn3ccccc3n2)cc1)c1cccs1 | 8.1* | -4.1 | 1.1 | -8.6 | 91.3 | 8.6 | 28.2* | 13.6*
CC(C)NC(=O)N[C@H]1C[C@@H]2O[C@H](CO)CC[C@@H]2O[C@@H]1CCc1ccc(-c2ccc(F)cc2)cc1 | -2.5 | . | . | . | . | . | . | .
CCC(N=c1cc(-c2ccc(OC)cc2)oc2ccc(C)cc12)C(=O)O (stereo unspecified) | 16.8* | -4.6 | -34.8 | 36.1 | 91.0 | -36.1 | 10.6* | 8.8*
CCOC(=O)C1=CCN(S(=O)(=O)c2ccc(Br)cc2)C1c1cccc(F)c1 (stereo unspecified) | -5.2 | . | . | . | . | . | . | .
CC(C)(C)c1ccc(S(=O)(=O)NCC2CCN(C(=O)C(=O)c3cccs3)CC2)cc1 | -3.4 | . | . | . | . | . | . | .
C=CC(=O)NC1CCCCN(C(C)C)C1=O (stereo unspecified) | -1.4 | . | . | . | . | . | . | .
COc1ccc(-c2nn3c(C4CCCCC4)nnc3s2)cc1OC | 12.3* | 6.8 | . | -23.0 | 117.9 | 23.0 | 7.3 | 4.2
COP(N)(=O)C(CC(C)C)NC(=O)OCc1ccccc1 (stereo unspecified) | 0.2 | . | . | . | . | . | . | .
CC(C)(C)c1ccc(-c2nnc(SCC3CCCCO3)n2-c2ccc(Cl)cc2)cc1 (stereo unspecified) | -4.3 | . | . | . | . | . | . | .
COC(=O)C(Cc1ccc(O)cc1)N1Cc2ccccc2C1=O (stereo unspecified) | 9.1* | 1.9 | 19.1 | 8.6 | 93.2 | -8.6 | 6.0 | 9.3*
CCn1cnc2sc(C(=O)Oc3cccc(C)c3)c(C)c2c1=O | 10.5* | 1.9 | -1.4 | -8.2 | 92.0 | 8.2 | 7.3 | 4.0
Cc1cc(N2CCCC2)nc(SCC(=O)c2ccccc2)n1 | -3.3 | 20.0 | -16.0 | -16.2 | 111.1 | 16.2 | . | .
COC(=O)[C@]12C[C@H](CC(=O)NCCCCc3ccccc3)C(=O)N(Cc3ccc4c(c3)OCO4)C1=C[C@H](C(C)C)O[C@@H]2C1CC1 | -1.5 | . | . | . | . | . | . | .
Cc1occc1C(=O)Nc1ccc(Br)cc1F | 10.4* | 25.5 | 22.6 | -12.6 | 101.2 | 12.6 | 16.1* | 10.0*
C(=N\Nc1nc(Nc2ccccc2)nc(N2CCOCC2)n1)/c1c[nH]c2ccccc12 | 9.6* | 39.4 | . | . | 98.4 | . | 1.1 | 7.7*
COc1ccc(C(=O)NCC2(c3ccc(OC)c(OC)c3)CCCC2)cc1OC | 8.9* | . | . | . | . | . | -0.8 | -0.6
Cn1ncc(C(=O)Nc2ccc(Cl)cc2)c1C(F)(F)F | -3.2 | 6.5 | -12.5 | -9.5 | 109.9 | 9.5 | . | .
O=C(C(=O)N1CCC(CNC(=O)c2cccnc2Cl)CC1)c1cc2ccccc2o1 | -3.7 | . | . | . | . | . | . | .
Cc1ccc(S(=O)(=O)N2CCOCC2)cc1C(=O)OCC(=O)NC1CC1 | 9.3* | 1.9 | . | -4.5 | 114.1 | 4.5 | -3.9 | 0.3
O=C(NCCc1c[nH]c2ccccc12)c1ccc2c(c1)OCO2 | 9.7* | 41.7 | -5.1 | -11.3 | 106.1 | 11.3 | 13.0* | 8.1*
O=C(CSc1nnc(-c2ccncc2)n1Cc1ccco1)Nc1ccccc1Cl | -1.7 | 1.3 | . | 1.8 | 92.9 | -1.8 | . | .
O=C(Nc1ccc(NC(=O)c2ccccc2F)cc1)c1cccs1 | 8.8* | -3.8 | . | -15.2 | 101.2 | 15.2 | 4.8 | 7.7*
Cc1nn(-c2ccccc2)c(N)c1C(O)(CSc1nccn1C)C(F)(F)F (stereo unspecified) | -2.5 | 7.8 | -11.1 | -3.6 | 98.8 | 3.6 | . | .
